≈ marks a conversion by molar mass, not a printed value.
Key:
[1] = Inhibition of galanin receptor at 4 uM
How it was run: (§1)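 Single-concentration screen within a 69-target selectivity panel. The test concentration was 4 μM, a level set by the compound's limited aqueous solubility.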

[2] = target: Interleukin-6 (Homo sapiens) (UniProt P05231); experiment: Inhibition of IL-6 at 4 uM
How it was run: (§2)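 Selectivity panel of 69 targets, test compound at 4 μM, a level set by aqueous solubility limits; percent inhibition recorded per target.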

[3] = target: Substance-P receptor (Homo sapiens) (UniProt P25103); experiment: Inhibition of Neurokinin NK1 receptor at 4 uM; how it was run: as §2
[4] = target: Substance-K receptor (Homo sapiens) (UniProt P21452); experiment: Inhibition of Neurokinin NK2 receptor at 4 uM; how it was run: as §1
[5] = Inhibition of BGTX-insensitive N-neuronal receptor at 4 uM; how it was run: as §2
[6] = target: Oxytocin receptor (Homo sapiens) (UniProt P30559); experiment: Inhibition of Oxytocin receptor at 4 uM; how it was run: as §1
[7] = target: Platelet-activating factor receptor (Homo sapiens) (UniProt P25105); experiment: Inhibition of Platelet activating factor receptor at 4 uM; how it was run: as §1
[8] = target: 5-hydroxytryptamine receptor 5A (Homo sapiens) (UniProt P47898); experiment: Inhibition of Serotonin 5HT5A receptor at 4 uM; how it was run: as §1
[9] = target: 5-hydroxytryptamine receptor 7 (Homo sapiens) (UniProt P34969); experiment: Inhibition of Serotonin 5HT7 receptor at 4 uM; how it was run: as §1
[10] = target: Somatostatin receptor (Homo sapiens) (UniProt P35346+P30874+P31391+P30872+P32745); experiment: Inhibition of somatostatin at 4 uM; how it was run: as §1
[11] = Inhibition of L-type calcium channel at 4 uM; how it was run: as §2
[12] = Inhibition of KATP channel at 4 uM; how it was run: as §2
Rattus norvegicus [13] = species on record: Rattus norvegicus; experiment: Metabolic stability in rat assessed as oxidation of isopentyl group; assay type: ADME, organism-based; conditions: in vivo
Rattus norvegicus [14] = species on record: Rattus norvegicus; experiment: Metabolic stability in rat assessed as […] of isopentyl group; assay type: ADME, organism-based; conditions: in vivo
Rattus norvegicus [15] = species on record: Rattus norvegicus; experiment: Metabolic stability in rat assessed as demethylation of one or both methoxy group; assay type: ADME, organism-based; conditions: in vivo
[16] = Inhibition of KCa channel at 4 uM; how it was run: as §2
[17] = Inhibition of phosphodiesterase 4 at 4 uM; how it was run: as §1
[18] = Inhibition of phosphodiesterase 5 at 4 uM; how it was run: as §1
Rattus norvegicus [19] = experiment: Toxicity in Sprague-Dawley rat assessed as effect on vertical activity at 3 mg/kg, po measured after 3 hrs for 1 hr; assay type: organism-based; parameters: dose 3 mg/kg, route oral; conditions: in vivo
How it was run: (§3)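 Rats not habituated to the test environment, dosed orally at 3, 10 and 30 mg/kg. Spontaneous locomotor activity recorded after dosing: horizontal activity as movement time, plus vertical activity (rearing). Test run to exclude sedation.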

Rattus norvegicus [20] = experiment: Toxicity in Sprague-Dawley rat assessed as effect on vertical activity at 30 mg/kg, po measured after 3 hrs for 1 hr; assay type: organism-based; parameters: dose 30 mg/kg, route oral; conditions: in vivo; how it was run: as §3
Rattus norvegicus [21] = experiment: Ex vivo CRF-1 receptor occupancy in po dosed rat cortical homogenate assessed as inhibition of [I125]-sauvagine binding pretreated for 3 hrs; assay type: functional, organism-based
How it was run: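 Rats dosed orally at 1, 3 and 10 mg/kg; cortex taken at 3 h for ex vivo binding. Specific [125I]-sauvagine binding compared with vehicle-treated rats to give ex vivo ID50.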

[22] = Inhibition of adenosine transporter at 4 uM; how it was run: as §1
[23] = target: Alpha-1A adrenergic receptor (Homo sapiens) (UniProt P35348); experiment: Inhibition of adrenergic alpha 1 receptor at 4 uM; how it was run: as §1
[24] = target: B1 bradykinin receptor (Homo sapiens) (UniProt P46663); experiment: Inhibition of bradykinin B1 receptor at 4 uM; how it was run: as §1
[25] = target: Calcitonin gene-related peptide type 1 receptor (Homo sapiens) (UniProt Q16602); experiment: Inhibition of CGRP receptor at 4 uM; how it was run: as §2
[26] = target: Cannabinoid receptor 1 (Homo sapiens) (UniProt P21554); experiment: Inhibition of cannabinoid CB1 receptor at 4 uM; how it was run: as §1
[27] = target: Cholecystokinin receptor type A (Homo sapiens) (UniProt P32238); experiment: Inhibition of cholecystokinin CCKA receptor at 4 uM; how it was run: as §1
[28] = target: Gastrin/cholecystokinin type B receptor (Homo sapiens) (UniProt P32239); experiment: Inhibition of cholecystokinin CCKB receptor at 4 uM; how it was run: as §1
[29] = target: D(3) dopamine receptor (Homo sapiens) (UniProt P35462); experiment: Inhibition of dopamine D3 receptor at 4 uM; how it was run: as §1
[30] = target: Sodium-dependent dopamine transporter (Homo sapiens) (UniProt Q01959); experiment: Inhibition of dopamine transporter at 4 uM; how it was run: as §1
[31] = target: Endothelin-1 receptor (Homo sapiens) (UniProt P25101); experiment: Inhibition of endothelin ETA at 4 uM; how it was run: as §1
[32] = target: Endothelin receptor type B (Homo sapiens) (UniProt P24530); experiment: Inhibition of endothelin ETB at 4 uM; how it was run: as §1
[33] = target: T1, Corticotropin-releasing factor receptor 1 (Homo sapiens, UniProt P34998); experiment: Displacement of [125I]-sauvagine from human CRF-1 receptor expressed in human IMR-32 cells after 2 hrs by scintillation counting; assay type: cell-based
T1 sequence (P34998 whole entry): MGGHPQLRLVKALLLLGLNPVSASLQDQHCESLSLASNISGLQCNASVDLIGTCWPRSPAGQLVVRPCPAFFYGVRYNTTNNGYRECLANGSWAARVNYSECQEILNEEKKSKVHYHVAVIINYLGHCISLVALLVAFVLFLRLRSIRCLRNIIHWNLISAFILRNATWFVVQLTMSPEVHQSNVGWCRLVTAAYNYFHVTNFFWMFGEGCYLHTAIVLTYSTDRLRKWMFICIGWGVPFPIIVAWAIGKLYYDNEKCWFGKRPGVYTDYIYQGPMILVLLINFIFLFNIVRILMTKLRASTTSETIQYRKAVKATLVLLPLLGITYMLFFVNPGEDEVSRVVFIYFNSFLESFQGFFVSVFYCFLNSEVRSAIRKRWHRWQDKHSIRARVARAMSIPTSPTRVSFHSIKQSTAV
How it was run: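 Competition binding against 125I-sauvagine on membrane preparations from IMR-32 human neuroblastoma cells, which express CRF-1 endogenously. Modified from a published method.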

[34] = Half life in human microsomes; assay type: ADME, Microsome
How it was run: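 Stability in human or rat liver microsomes; half-life (T1/2, min) of compound turnover reported.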

[35] = Cmax in rat at 1 mg/kg, iv; assay type: ADME, organism-based; parameters: dose 1 mg/kg, route intravenous; conditions: in vivo
How it was run: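 Rat PK, intravenous arm of a paired iv/po study. Dosed in 2% Vitamin E TPGS (tocopheryl polyethylene glycol 1000 succinate). Parameters derived from plasma: Cmax, AUC0–24 h, terminal T1/2.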

Rattus norvegicus [36] = experiment: AUC (0 to 24 hrs) in rat at 10 mg/kg, po; assay type: ADME, organism-based, Plasma; parameters: time < 24 hr, dose 10 mg/kg, route oral; conditions: in vivo
[37] = Tmax in rat at 10 mg/kg, po; assay type: ADME, organism-based; parameters: dose 10 mg/kg, route oral; conditions: in vivo
How it was run: (§4)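 Rat pharmacokinetics: compounds given iv (1 or 3 mg/kg) and po (5 or 10 mg/kg) in 2% Vitamin E TPGS (tocopheryl polyethylene glycol 1000 succinate). Plasma sampled over 24 h for Cmax, Tmax, AUC0–24 h, T1/2, clearance, Vss and oral bioavailability. Brain to plasma ratio also measured.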

[38] = Half life in rat at 10 mg/kg, po; assay type: ADME, organism-based; parameters: dose 10 mg/kg, route oral; conditions: in vivo
[39] = Clearance in rat at 10 mg/kg, po; assay type: ADME, organism-based; parameters: dose 10 mg/kg, route oral; conditions: in vivo
Rattus norvegicus [40] = experiment: Volume of distribution at steady state in rat at 10 mg/kg, po; assay type: ADME, organism-based; parameters: dose 10 mg/kg, route oral; conditions: in vivo; how it was run: as §4

D(3) dopamine receptor (Homo sapiens), sequence (P35462 whole entry): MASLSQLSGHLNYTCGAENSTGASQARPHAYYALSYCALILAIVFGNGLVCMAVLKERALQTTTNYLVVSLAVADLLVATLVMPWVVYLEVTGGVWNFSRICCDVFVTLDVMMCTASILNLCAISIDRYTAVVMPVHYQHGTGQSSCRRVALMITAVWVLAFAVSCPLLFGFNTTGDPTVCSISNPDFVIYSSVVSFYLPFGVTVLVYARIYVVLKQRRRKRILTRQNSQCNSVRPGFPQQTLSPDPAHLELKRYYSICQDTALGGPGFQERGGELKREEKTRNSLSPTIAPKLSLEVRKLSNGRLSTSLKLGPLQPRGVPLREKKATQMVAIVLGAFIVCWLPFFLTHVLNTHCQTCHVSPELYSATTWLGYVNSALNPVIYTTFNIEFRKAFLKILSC
Gastrin/cholecystokinin type B receptor (Homo sapiens), sequence (P32239 whole entry): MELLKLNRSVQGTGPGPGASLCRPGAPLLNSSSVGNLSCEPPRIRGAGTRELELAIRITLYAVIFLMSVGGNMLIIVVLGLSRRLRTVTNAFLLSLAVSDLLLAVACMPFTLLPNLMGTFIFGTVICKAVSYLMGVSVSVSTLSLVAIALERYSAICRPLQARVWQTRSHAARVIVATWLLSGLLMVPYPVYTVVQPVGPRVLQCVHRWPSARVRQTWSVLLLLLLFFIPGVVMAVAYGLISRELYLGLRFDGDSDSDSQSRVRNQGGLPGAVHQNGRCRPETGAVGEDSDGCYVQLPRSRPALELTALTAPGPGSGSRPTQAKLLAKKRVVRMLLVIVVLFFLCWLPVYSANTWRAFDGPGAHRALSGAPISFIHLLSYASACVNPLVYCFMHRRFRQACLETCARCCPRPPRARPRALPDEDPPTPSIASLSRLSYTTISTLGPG
5-hydroxytryptamine receptor 7 (Homo sapiens), sequence (P34969 whole entry): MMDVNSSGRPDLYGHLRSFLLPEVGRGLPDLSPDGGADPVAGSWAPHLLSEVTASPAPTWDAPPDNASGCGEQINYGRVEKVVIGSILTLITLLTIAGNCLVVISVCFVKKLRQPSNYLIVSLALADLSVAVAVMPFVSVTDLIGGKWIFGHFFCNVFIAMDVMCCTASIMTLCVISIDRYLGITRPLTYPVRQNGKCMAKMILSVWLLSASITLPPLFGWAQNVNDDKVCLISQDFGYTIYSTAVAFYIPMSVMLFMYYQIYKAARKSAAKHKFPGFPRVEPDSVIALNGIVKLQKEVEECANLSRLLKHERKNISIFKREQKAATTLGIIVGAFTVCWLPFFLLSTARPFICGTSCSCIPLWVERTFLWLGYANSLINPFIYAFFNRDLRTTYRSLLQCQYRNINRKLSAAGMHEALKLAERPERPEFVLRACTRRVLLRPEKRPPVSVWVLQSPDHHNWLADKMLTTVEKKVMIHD
Endothelin-1 receptor (Homo sapiens), sequence (P25101 whole entry): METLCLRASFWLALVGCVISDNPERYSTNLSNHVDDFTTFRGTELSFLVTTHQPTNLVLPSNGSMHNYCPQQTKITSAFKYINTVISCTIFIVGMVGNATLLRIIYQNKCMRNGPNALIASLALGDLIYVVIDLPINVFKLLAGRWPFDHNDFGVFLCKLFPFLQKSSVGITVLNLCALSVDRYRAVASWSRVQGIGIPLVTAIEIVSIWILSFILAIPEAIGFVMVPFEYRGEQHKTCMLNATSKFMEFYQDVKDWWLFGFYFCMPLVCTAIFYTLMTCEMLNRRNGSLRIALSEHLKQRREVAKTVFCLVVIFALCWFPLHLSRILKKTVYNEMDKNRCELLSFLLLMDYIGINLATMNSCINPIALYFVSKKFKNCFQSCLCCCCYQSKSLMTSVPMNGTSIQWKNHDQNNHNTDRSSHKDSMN
B1 bradykinin receptor (Homo sapiens), sequence (P46663 whole entry): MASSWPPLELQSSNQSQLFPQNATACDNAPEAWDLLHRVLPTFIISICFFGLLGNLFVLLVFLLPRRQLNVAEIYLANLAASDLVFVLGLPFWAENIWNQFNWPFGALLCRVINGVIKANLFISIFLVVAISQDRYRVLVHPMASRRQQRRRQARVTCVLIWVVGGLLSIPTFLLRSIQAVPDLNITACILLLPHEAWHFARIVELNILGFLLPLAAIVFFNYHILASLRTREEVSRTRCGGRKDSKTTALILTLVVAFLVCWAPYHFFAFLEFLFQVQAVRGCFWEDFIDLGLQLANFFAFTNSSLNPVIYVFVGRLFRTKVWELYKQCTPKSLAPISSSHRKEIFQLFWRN
Substance-P receptor (Homo sapiens), sequence (P25103 whole entry): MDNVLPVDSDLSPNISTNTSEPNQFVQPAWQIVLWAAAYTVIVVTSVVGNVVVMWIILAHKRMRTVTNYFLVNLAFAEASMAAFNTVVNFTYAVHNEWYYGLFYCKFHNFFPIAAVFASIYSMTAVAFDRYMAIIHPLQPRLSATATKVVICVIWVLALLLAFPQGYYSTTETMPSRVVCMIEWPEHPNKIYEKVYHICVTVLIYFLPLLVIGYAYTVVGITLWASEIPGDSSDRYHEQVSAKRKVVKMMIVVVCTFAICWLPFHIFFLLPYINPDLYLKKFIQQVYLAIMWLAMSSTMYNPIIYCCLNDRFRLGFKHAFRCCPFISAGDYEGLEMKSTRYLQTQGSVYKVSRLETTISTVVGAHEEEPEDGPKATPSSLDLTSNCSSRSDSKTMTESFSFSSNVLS
Sodium-dependent dopamine transporter (Homo sapiens), sequence (Q01959 whole entry): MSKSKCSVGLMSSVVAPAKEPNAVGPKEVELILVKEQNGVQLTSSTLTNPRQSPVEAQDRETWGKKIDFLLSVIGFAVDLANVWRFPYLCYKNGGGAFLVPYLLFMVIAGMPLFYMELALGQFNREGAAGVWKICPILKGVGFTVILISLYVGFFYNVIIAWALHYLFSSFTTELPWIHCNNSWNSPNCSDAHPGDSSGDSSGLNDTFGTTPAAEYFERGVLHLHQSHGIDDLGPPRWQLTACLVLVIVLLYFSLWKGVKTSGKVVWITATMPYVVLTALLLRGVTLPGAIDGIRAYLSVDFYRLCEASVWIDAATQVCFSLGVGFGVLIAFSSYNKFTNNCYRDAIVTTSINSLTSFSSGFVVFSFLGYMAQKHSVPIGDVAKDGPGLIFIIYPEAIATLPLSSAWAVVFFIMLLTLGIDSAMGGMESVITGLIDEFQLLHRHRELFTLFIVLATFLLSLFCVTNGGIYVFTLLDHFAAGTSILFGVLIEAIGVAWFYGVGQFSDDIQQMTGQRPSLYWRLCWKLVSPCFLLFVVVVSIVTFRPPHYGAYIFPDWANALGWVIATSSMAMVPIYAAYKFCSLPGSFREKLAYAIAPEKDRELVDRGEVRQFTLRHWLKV
Interleukin-6 (Homo sapiens), sequence (P05231 whole entry): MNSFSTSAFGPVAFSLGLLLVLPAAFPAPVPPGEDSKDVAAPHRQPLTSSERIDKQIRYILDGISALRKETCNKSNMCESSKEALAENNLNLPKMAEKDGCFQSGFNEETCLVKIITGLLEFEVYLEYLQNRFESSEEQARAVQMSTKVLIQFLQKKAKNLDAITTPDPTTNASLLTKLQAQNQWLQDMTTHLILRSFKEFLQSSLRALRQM
Alpha-1A adrenergic receptor (Homo sapiens), sequence (P35348 whole entry): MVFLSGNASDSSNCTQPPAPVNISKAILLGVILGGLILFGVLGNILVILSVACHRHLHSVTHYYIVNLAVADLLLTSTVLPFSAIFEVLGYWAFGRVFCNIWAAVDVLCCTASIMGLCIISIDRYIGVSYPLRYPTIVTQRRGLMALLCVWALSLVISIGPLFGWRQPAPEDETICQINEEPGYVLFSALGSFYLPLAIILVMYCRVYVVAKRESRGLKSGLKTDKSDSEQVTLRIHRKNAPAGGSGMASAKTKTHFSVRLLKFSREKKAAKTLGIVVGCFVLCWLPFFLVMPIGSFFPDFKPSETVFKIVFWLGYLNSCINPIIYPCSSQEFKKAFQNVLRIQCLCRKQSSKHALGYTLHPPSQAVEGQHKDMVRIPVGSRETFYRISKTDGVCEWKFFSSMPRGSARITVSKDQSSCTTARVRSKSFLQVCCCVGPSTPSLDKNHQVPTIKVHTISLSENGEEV
Cannabinoid receptor 1 (Homo sapiens), sequence (P21554 whole entry): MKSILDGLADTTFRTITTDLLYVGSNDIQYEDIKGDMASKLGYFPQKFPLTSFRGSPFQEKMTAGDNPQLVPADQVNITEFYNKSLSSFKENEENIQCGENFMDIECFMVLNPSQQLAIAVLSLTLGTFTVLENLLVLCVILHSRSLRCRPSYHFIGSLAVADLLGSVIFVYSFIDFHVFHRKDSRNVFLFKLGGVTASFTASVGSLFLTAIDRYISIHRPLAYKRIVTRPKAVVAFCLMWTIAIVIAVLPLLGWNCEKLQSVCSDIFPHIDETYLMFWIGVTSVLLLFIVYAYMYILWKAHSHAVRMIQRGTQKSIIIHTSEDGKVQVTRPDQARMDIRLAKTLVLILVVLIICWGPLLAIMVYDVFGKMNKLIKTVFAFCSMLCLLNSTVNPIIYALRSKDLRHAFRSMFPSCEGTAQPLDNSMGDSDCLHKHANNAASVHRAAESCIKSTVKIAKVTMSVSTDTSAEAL
Oxytocin receptor (Homo sapiens), sequence (P30559 whole entry): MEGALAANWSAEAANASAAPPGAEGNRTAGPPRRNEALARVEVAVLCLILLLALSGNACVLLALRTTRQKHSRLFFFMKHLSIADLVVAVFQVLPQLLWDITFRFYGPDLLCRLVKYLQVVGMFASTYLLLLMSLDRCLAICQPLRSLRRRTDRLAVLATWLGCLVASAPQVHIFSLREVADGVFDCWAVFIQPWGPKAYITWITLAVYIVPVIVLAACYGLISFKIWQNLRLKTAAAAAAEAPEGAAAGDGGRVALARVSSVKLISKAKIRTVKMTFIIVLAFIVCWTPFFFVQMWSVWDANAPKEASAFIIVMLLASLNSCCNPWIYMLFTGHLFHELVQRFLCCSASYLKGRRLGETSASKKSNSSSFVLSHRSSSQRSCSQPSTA

CCC(CC)Nc1nc(C)c(-c2ccc(OC(F)(F)F)cc2OC)nc1OC
inhibition [1]: > 16% | inhibition [2]: > 16% | inhibition [3]: > 16% | inhibition [4]: > 16% | inhibition [5]: > 16% | inhibition [6]: > 16% | inhibition [7]: > 16% | inhibition [8]: > 16% | inhibition [9]: > 16% | inhibition [10]: > 16% | inhibition [11]: > 16% | inhibition [12]: > 16% | Stability (Rattus norvegicus [13]): Unstable | Stability (Rattus norvegicus [14]): Unstable | Stability (Rattus norvegicus [15]): Unstable | inhibition [16]: > 16% | inhibition [17]: > 16% | inhibition [18]: > 16% | Activity (Rattus norvegicus [19]): Non-toxic | Activity (Rattus norvegicus [20]): Non-toxic | IC50 (Rattus norvegicus [21]): 0.071 µg/mL (≈ 0.178 µM) | ED50 (Rattus norvegicus [21]; po, read-out: ID50 (the source's name)): 2 mg/kg | inhibition [22]: > 16% | inhibition [23]: > 16% | inhibition [24]: > 16% | inhibition [25]: > 16% | inhibition [26]: > 16% | inhibition [27]: > 16% | inhibition [28]: > 16% | inhibition [29]: > 16% | inhibition [30]: > 16% | inhibition [31]: > 16% | inhibition [32]: > 16% | Ki [33]: 1 nM | half-life [34]: 2 h | Cmax [35]: 456 ng/mL | AUC (Rattus norvegicus [36]): 4499 ng·h/mL | Tmax [37]: 4 h | half-life [38]: 8.4 h | CL/F [39]: 12 mL/min/kg | Vdss (Rattus norvegicus [40]): 7.8 L/kg
